Data taken from PubChem BioAssay.
Results filed as inconclusive are left out.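 How the source made its calls, unless noted: active means viability increase at or above a cutoff of the median across tested compounds plus 3 SD (cut at about 8.5% in these data, passing the limit was not always enough); inconclusive means some gains above the cutoff, reason not given; inactive means the rest.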

Legend:
[1] = OD615 S. cerevisiae growth inhibition, permissive medium, pilot counter-assay, permissive growth control for S. cerevisiae lifespan shortening project (AID 705;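 active means growth inhibition above 25% in both replicates, a cutoff set 3 SD above the mean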); conditions: OD615, 24 h, at 10 µM, stronger effect = higher value
Outline: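 assay system = Saccharomyces cerevisiae strain carrying genetically modified DeaD replicative-lifespan system | technique = absorbance (optical density) at 615 nm | buffer or medium = permissive raffinose/galactose medium | timing = cells pre-grown 4 h, then 24 h compound exposure, 30 °C humidified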

[2] = Restrictive medium S. cerevisiae growth inhibition, OD615, pilot screen of yeast lifespan reduction project, restrictive growth control (AID 706;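 active means growth inhibition above a set limit, 3 SD over mean compound inhibition, in both replicates, cut at about 43% in these data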;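 further: modified DeaD lifespan yeast strain shifted to restrictive glucose medium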); conditions: OD615, 48 h, at 10 µM, stronger effect = higher value
Outline: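 System: modified S. cerevisiae. Buffer or medium: CSMM-D glucose medium. Incubation: 4 h pre-growth plus 48 h compound exposure, 30 °C. Detection: absorbance (optical density) measured at 615 nm.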

[3] = viability gain of MRP-1-high H69AR cells under doxorubicin, pilot screen, MRP-1 activator project, CellTiter-Glo, duplicate (AID 807); conditions: H69AR viability with doxorubicin, CellTiter-Glo luminescence; at 10 µM; stronger effect = higher value;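 further: compound pretreatment 18-22 h then 72 h combined with doxorubicin; 0% = doxorubicin alone and 100% = vehicle without doxorubicin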
[4] = growth suppression of beta-catenin knockout HCT116, pilot screen, human colon tumor cells (AID 823;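 active means cell viability at or below a set limit in both duplicate runs, the limit being the all-compound median minus 4 SD, cut at about 23% in these data, passing the limit was not always enough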;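 further: 0% = wells killed by 20 µM Hyamine and 100% = untreated DMSO cell wells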); conditions: CellTiter-Glo, 60 h, at 10 µM, stronger effect = lower value
[5] = growth suppression of PTEN-deleted HCT116, pilot screen, cell-based, HCT116 clonal line, CellTiter-Glo (AID 824;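 active means viability at or below 27.92% in each of two runs, the all-compound median minus 4 SD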;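 further: 0% = 20 µM Hyamine control and 100% = vehicle cell control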); conditions: 60 h, at 10 µM, stronger effect = lower value
[6] = inhibitors of the yeast RAM network, pilot screen, dse1pr::URA3 reporter, 5-FOA selection (AID 869;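 active means inhibition over a set limit, the all-compound mean plus 3 SD, in both replicate runs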;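 further: 0% = DMSO wells with no growth and 100% = 10 µM 1-NA-PP1 with full growth; RAM network block rescues cells from 5-FOA so hits raise OD615 growth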); conditions: S. cerevisiae dse1pr::URA3 5-FOA growth, OD615, 2 d; at 10 µM; stronger effect = higher value; strain carries analog-sensitive mutant Cbk1 kinase

CCCCOc1ccccc1C1NC(=O)NC(C)=C1C(=O)OCCOC (centres undefined)
inactive: growth inhibition [1] -16% | growth inhibition [2] -16.6% | viability increase [3] -2.89% | viability [4] 92.9% | viability [5] 88.1% | inhibition [6] 2.28%

CCOc1ccc(NC(=O)C2CSC(c3ccncc3)=N2)cc1 (centres undefined)
inactive: growth inhibition [1] -3.44% | growth inhibition [2] 29.4% | viability increase [3] -0.05% | viability [4] 98.3% | viability [5] 103% | inhibition [6] 0.675%

O=C(CCCCn1c(=O)[nH]c2ccsc2c1=O)NCC1CCCO1 (centres undefined)
inactive: growth inhibition [1] 2.62% | growth inhibition [2] -0.86% | viability increase [3] -3.45% | viability [4] 97.1% | inhibition [6] 1.61%

C=C(C)Cn1c(SCC(=O)O)nnc1-c1ccc(C(C)(C)C)cc1
inactive: growth inhibition [1] -15.7% | growth inhibition [2] -4.97% | viability increase [3] 0.28% | viability [5] 101% | inhibition [6] 1%

CCCCN(C)CCCNC(=O)Cn1c(=O)sc2ccccc21
inactive: growth inhibition [1] -8.58% | growth inhibition [2] -10.9% | viability increase [3] -3.13% | viability [5] 97.5% | inhibition [6] 1.33%

O=C1c2ccccc2C(Nc2ccc(S(=O)(=O)N3CCOCC3)cc2)N1c1cccnc1 (centres undefined)
inactive: growth inhibition [1] -3.45% | growth inhibition [2] -1.27% | viability increase [3] -0.92% | viability [4] 102% | viability [5] 97% | inhibition [6] -0.33%

COc1ccc(OC)c(-c2cc(C(=O)N3CCN(c4ccccc4)CC3)no2)c1
inactive: growth inhibition [1] -11.8% | growth inhibition [2] 20.3% | viability increase [3] -2.36% | viability [4] 96.9% | viability [5] 88.8% | inhibition [6] 1.72%
